In article PMC11617931 (Molecular Therapy. Nucleic Acids, 2024):
Bridge positions count the residues as written; N and C are the ends. Ends that are not written are not given here.

How the values were obtained:
[1] = tested on: mucus-producing differentiated CF pHBECs cultured at ALI; assay: Validation of phage clone uptake by standard double-layer plaque assay; type: cell-based, human; settings: Cout/Cin, 1 h, 37°C, n = 3
Procedure, shortened: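 Clones were sequence-verified from BL21 E. coli plaques and amplified in liquid BL21 culture. Each clone (3.3 × 10^7 PFU in 100 µL DPBS) was applied apically to ALI-differentiated CF pHBECs for 1 h at 37°C. Cells were washed with elution buffer and DPBS, lysed with M-PER, and spun at 14,000 × g. Internalized phage in the supernatant were titered by double-layer plaque assay as Cout/Cin. Controls were peptide-less WT phage, naive library, and CPS phage.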

[2] = tested on: differentiated CF pHBECs cultured at ALI; type: cell-based, human; settings: average of three replicates, first to last round; 1,000 vg/cell
Procedure, shortened: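 Pooled T7 CX7C phage libraries were diluted in DPBS (no Ca2+/Mg2+) to 3.3 × 10^5 PFU/µL, giving 1,000 vg/cell, and applied to ALI-differentiated CF pHBECs pooled from seven donors (3.3 × 10^4 cells/insert). Incubation was 16 h at 37°C in round 1 and 1 h in round 5. Lysate was spun at 14,000 × g for 10 min and the supernatant titered by double-layer plaque assay. Output was pooled as input for the next round. Cout/Cin change was taken from three replicates, unpaired t test.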

[3] = 3.3 × 10^7 PFU apical, p < 0.005

CTSTRKKQC (disulfide 1-9 (inferred)) [Clone C]
uptake compared to insertless wild-type (WT) control and CPS control [1]: significantly improved uptake | improvement in uptake compared to naive library ([1]; 3.3 × 10^7 PFU apical, p < 0.0005): ~454 fold | improvement in uptake compared to WT [1, 3]: 56 fold | improvement in uptake compared to clone CPS [1, 3]: 50 fold

CXXXXXXXC (disulfide) [CX7C T7 library]
increase in Cout/Cin after five rounds of selection [2]: 380 fold
